Laboratory results: publication PMC2720252 (Regenerative medicine, 2009)

Tests used:
[1] = system: 5 mm excisional wounds on adult CD-1 mice; experiment: Full-thickness 5 mm excisional wound closure in adult mice; assay type: in vivo, mouse
Procedure, shortened: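 Adult CD-1 mice received 5 mm full-thickness excisional wounds treated with 20% pluronic gel alone (n = 102) or with 60 μM peptide (n = 95). Gel was applied at wounding and again 24 h later. Wounds were imaged under anaesthesia at 1, 4, 7 and 10 days, and area was measured blind to treatment. There were nine independent experiments with 8–16 animals per group. Analysis used t-test with Bonferroni correction.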

[2] = system: wounded skin of neonatal mice; experiment: Detection and distribution of peptide in wounded skin; assay type: in vivo, mouse; settings: whole-mount skin, 60 μM, 2 h postwounding, streptavidin (Alexa 594) confocal
Cx43 = experiment: Quantitative immunolabeling of Cx43 and ZO-1 in wound epidermis; assay type: in vivo; settings: adult mouse wound epidermis, 24 h
Procedure, shortened: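 Paired peptide-treated and control wounds were taken from the same five adult mice. Peptide was given at 60 μM in 20% pluronic gel. Sections taken 24 h after injury were labelled with Cx43 and ZO-1 antibodies plus DAPI and imaged by laser scanning confocal microscopy. Epidermal Cx43 particle size, numerical density and total immunolabelled area were quantified.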

[3] = system: neutrophils at adult mouse excisional skin injuries; experiment: Neutrophil counts in H&E sections of adult excisional wounds; assay type: in vivo; settings: 24 h and 4 days, three treatment and three control wounds, p < 0.01-0.001
[4] = system: Cx43-expressing HeLa cells; settings: cited from earlier work
[5] = system: second PDZ domain (PDZ2) of zonula occludens (ZO)-1; settings: cited from earlier work
[6] = system: neutrophils at 2 mm excisional wounds on neonatal mice; experiment: Whole-mount myeloperoxidase neutrophil density assay in neonatal wounds; assay type: in vivo, mouse; settings: 48 h postwounding
Procedure, shortened: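 Two-day-old pups were sedated by hypothermia and given bilateral 2 mm punch wounds at least 1 cm apart; one wound per mouse received 60 μM peptide and the other vehicle. For the 48 h harvest, treatment was repeated at 24 h. Myeloperoxidase-positive cells were grid-counted blind. Analysis used Wilcoxon matched-pairs test.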

[7] = system: healed excisional wounds of adult mice; experiment: Tensile testing to failure of skin strips with healed wounds; assay type: in vivo, mouse; settings: 3 months postwounding
[8] = system: 5 mm excisional wounds on adult CD-1 mice; assay type: in vivo, mouse; settings: two blinded observers, vs vehicle
Procedure, shortened: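 Adult CD-1 mice received full-thickness 5 mm excisional wounds, treated immediately and again at 24 h with 20% pluronic gel with or without 60 μM peptide. Wound images were scored 0–5 by two observers blind to treatment. Redness/swelling was scored at 24 h and 4 days, and appearance/scarring (discoloration, smoothness) at 7 and 10 days. Each wound's score was the mean of both observers. Data came from nine experiments.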

[9] = adult mice, 5 mm excisional wound, 10-day time course, vs controls

RQPKIWFPNRRKPWKKRPRPDDLEI [ACT1]
healed appearance (qualitative) [1, 9]: less discolored appearance
swelling / inflammation of wound (qualitative) [1, 9]: less swollen and inflamed
experiments with significantly accelerated closure rate ([1]; nine independent experiments, 8-16 animals per group): eight of the nine experiments
spread of peptide in tissue after application to wound [2]: could be observed in tissues surrounding the wound edges
apically localized ZO-1 staining proximal to wound edge (Cx43): reduction appeared to be more pronounced
average size of Cx43 particles (GJs) (Cx43; paired wounds on five mice): significant (p < 0.05) overall increase
numerical density of Cx43 particles (Cx43; paired wounds on five mice): significantly (p < 0.05) reduced
neutrophil density [3]: significant decreases
Cx43 distribution and levels ([4]; Cx43-expressing HeLa cells): redistribution of Cx43 from a detergent-soluble to an insoluble fraction without causing changes in overall levels of the protein
GJ aggregate size and number ([4]; Cx43-expressing HeLa cells): increase in the size and decrease in the number of GJ aggregates
subcellular targeting of peptide ([4]; HeLa cells): Cytoplasmic targeting
effect on Cx43-ZO-1 interaction [5]: competitively inhibiting the interaction of endogenous Cx43 molecules with ZO-1
localisation of neutrophils at wound [6]: frequently sequestered in blood vessels
overall appearance of healed wounds [7]: improvement in overall appearance of the healed wounds is maintained
scarring/overall appearance score (0-5) ([8]; 7 and 10 days postwounding): significantly improved
wound redness score (0-5) ([8]; 24 h and 4 days postwounding): significantly decreased
